Measured values: ChEMBL document CHEMBL2331506, “Design, synthesis, antiviral and cytostatic evaluation of novel isoxazolidine nucleotide analogues with a carbamoyl linker” (Bioorg Med Chem, 2013)
Activity calls are given as the source filed them. How the calls were made is not given here.

Tested on: Vaccinia virus
Assay: Antiviral activity against Vaccinia virus Lederle infected in human HEL cells assessed as reduction of virus-induced cytopathogenicity at 250 uM
Type: functional, organism-based
Conditions: Orthopoxvirus vaccinia
Summary of the method: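 Confluent cell monolayers were infected with 100 CCID50 of virus while exposed to varying compound concentrations. Cytopathicity was scored once it was complete in untreated infected controls. EC50 was taken as the concentration that reduced virus-induced cytopathogenicity by 50%.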

| SMILES | inhibition |
| --- | --- |
| CCOP(=O)(OCC)[C@@H]1C[C@@H](C(=O)Nc2ccccc2Cl)ON1C (racemic) | inactive |
| CCOP(=O)(OCC)[C@@H]1C[C@H](C(=O)Nc2ccc(OC)c(OC)c2)ON1C (mixture of isomers) | inactive |
| CCOP(=O)(OCC)[C@H]1C[C@H](C(=O)Nc2ccc(F)cc2)ON1C (racemic) | inactive |
| CCOP(=O)(OCC)[C@H]1C[C@H](C(=O)Nc2cccc(OC)c2)ON1C (racemic) | inactive |
| CCOP(=O)(OCC)[C@@H]1C[C@H](C(=O)Nc2ccc(C(C)=O)cc2)ON1C (racemic) | inactive |
| CCOP(=O)(OCC)[C@@H]1C[C@H](C(=O)Nc2cc(OC)c(OC)c(OC)c2)ON1C (racemic) | inactive |
| CCOP(=O)(OCC)[C@H]1C[C@H](C(=O)Nc2ccccc2[N+](=O)[O-])ON1C (mixture of isomers) | inactive |
| CCOP(=O)(OCC)[C@H]1C[C@H](C(=O)Nc2ccc(Cl)cc2)ON1C (relative stereo) | inactive |
| CCOP(=O)(OCC)[C@H]1C[C@H](C(=O)Nc2ccc(Br)cc2)ON1C (mixture of isomers) | inactive |
| CCOP(=O)(OCC)[C@@H]1C[C@H](C(=O)Nc2ccc(Cl)cc2)ON1C (mixture of isomers) | inactive |
| CCOP(=O)(OCC)[C@@H]1C[C@H](C(=O)Nc2ccc(Br)cc2)ON1C (mixture of isomers) | inactive |
| CCOP(=O)(OCC)[C@@H]1C[C@H](C(=O)Nc2cccc(OC)c2)ON1C (mixture of isomers) | inactive |
| CCOP(=O)(OCC)[C@H]1C[C@H](C(=O)Nc2cccc([N+](=O)[O-])c2)ON1C (mixture of isomers) | inactive |
| CCOP(=O)(OCC)[C@@H]1C[C@H](C(=O)Nc2ccccc2F)ON1C (racemic) | inactive |
| CCOP(=O)(OCC)[C@H]1C[C@H](C(=O)Nc2cccc(Cl)c2)ON1C (mixture of isomers) | inactive |
| CCOP(=O)(OCC)[C@H]1C[C@H](C(=O)Nc2cccc(Br)c2)ON1C (racemic) | inactive |
| CCOP(=O)(OCC)[C@@H]1C[C@H](C(=O)Nc2ccccc2C(C)=O)ON1C (mixture of isomers) | inactive |
| CCOP(=O)(OCC)[C@H]1C[C@H](C(=O)Nc2ccc(C#N)cc2)ON1C (racemic) | inactive |
| CCOP(=O)(OCC)[C@@H]1C[C@H](C(=O)Nc2cccc(C(C)=O)c2)ON1C (racemic) | inactive |
| CCOP(=O)(OCC)[C@@H]1C[C@H](C(=O)Nc2ccc(C)cc2)ON1C (mixture of isomers) | inactive |
| CCOP(=O)(OCC)[C@@H]1C[C@H](C(=O)Nc2cccc(Br)c2)ON1C (mixture of isomers) | inactive |
| CCOP(=O)(OCC)[C@@H]1C[C@H](C(=O)Nc2ccc(C#N)cc2)ON1C (mixture of isomers) | inactive |
| CCOP(=O)(OCC)[C@H]1C[C@H](C(=O)Nc2ccccc2C(C)=O)ON1C (mixture of isomers) | inactive |
| CCOP(=O)(OCC)[C@@H]1C[C@H](C(=O)Nc2ccccc2Br)ON1C (mixture of isomers) | inactive |
| CCOP(=O)(OCC)[C@H]1C[C@H](C(=O)Nc2ccc(C(C)=O)cc2)ON1C (mixture of isomers) | inactive |
| CCOP(=O)(OCC)[C@H]1C[C@H](C(=O)Nc2cccc(C(C)=O)c2)ON1C (mixture of isomers) | inactive |
| CCOP(=O)(OCC)[C@H]1C[C@H](C(=O)Nc2cc(OC)c(OC)cc2C#N)ON1C (mixture of isomers) | inactive |

| SMILES | inhibition |
| --- | --- |
| CCOP(=O)(OCC)[C@H]1C[C@H](C(=O)Nc2cc(OC)c(OC)c(OC)c2)ON1C (mixture of isomers) | inactive |
| CCOP(=O)(OCC)[C@@H]1C[C@H](C(=O)Nc2cccc(Cl)c2)ON1C (mixture of isomers) | inactive |
| CCOP(=O)(OCC)[C@@H]1C[C@H](C(=O)Nc2ccccc2[N+](=O)[O-])ON1C (mixture of isomers) | inactive |
| CCOP(=O)(OCC)[C@@H]1C[C@H](C(=O)Nc2ccc([N+](=O)[O-])cc2)ON1C (racemic) | inactive |
| CCOP(=O)(OCC)[C@H]1C[C@H](C(=O)Nc2ccccc2F)ON1C (mixture of isomers) | inactive |
| CCOP(=O)(OCC)[C@@H]1C[C@H](C(=O)Nc2ccccc2Cl)ON1C (mixture of isomers) | inactive |
| CCOP(=O)(OCC)[C@H]1C[C@H](C(=O)Nc2cccc(F)c2)ON1C (mixture of isomers) | inactive |
| CCOP(=O)(OCC)[C@H]1C[C@H](C(=O)Nc2ccccc2Br)ON1C (mixture of isomers) | inactive |
| CCOP(=O)(OCC)[C@H]1C[C@H](C(=O)Nc2ccc([N+](=O)[O-])cc2)ON1C (mixture of isomers) | inactive |
| CCOP(=O)(OCC)[C@H]1C[C@H](C(=O)Nc2cc(OC)c(OC)cc2C(C)=O)ON1C (mixture of isomers) | inactive |
| CCOP(=O)(OCC)[C@@H]1C[C@H](C(=O)Nc2cccc(C)c2)ON1C (mixture of isomers) | inactive |
| CCOP(=O)(OCC)[C@@H]1C[C@H](C(=O)Nc2cc(OC)c(OC)cc2C#N)ON1C (mixture of isomers) | inactive |
| CCOP(=O)(OCC)[C@@H]1C[C@H](C(=O)Nc2cccc([N+](=O)[O-])c2)ON1C (mixture of isomers) | inactive |
| CCOP(=O)(OCC)[C@@H]1C[C@H](C(=O)Nc2cccc(F)c2)ON1C (mixture of isomers) | inactive |
| CCOc1ccc(NC(=O)[C@H]2C[C@H](P(=O)(OCC)OCC)N(C)O2)cc1 (mixture of isomers) | inactive |
| CCOP(=O)(OCC)[C@@H]1C[C@H](C(=O)Nc2cc(OC)c(OC)cc2C(C)=O)ON1C (mixture of isomers) | inactive |
| CCOP(=O)(OCC)[C@@H]1C[C@H](C(=O)Nc2cccc(C#N)c2)ON1C (racemic) | inactive |
| CCOP(=O)(OCC)[C@@H]1C[C@H](C(=O)Nc2ccc(F)cc2)ON1C (mixture of isomers) | inactive |
| CCOP(=O)(OCC)[C@H]1C[C@H](C(=O)Nc2cccc(C#N)c2)ON1C (racemic) | inactive |
| CCOP(=O)(OCC)[C@@H]1C[C@H](C(=O)Nc2ccc(F)cc2F)ON1C (mixture of isomers) | inactive |
| CCOP(=O)(OCC)[C@H]1C[C@H](C(=O)Nc2cc(OC)cc(OC)c2)ON1C (mixture of isomers) | inactive |
| CCOc1ccc(NC(=O)[C@H]2C[C@@H](P(=O)(OCC)OCC)N(C)O2)cc1 (racemic) | inactive |
| CCOP(=O)(OCC)[C@@H]1C[C@H](C(=O)Nc2cc(OC)cc(OC)c2)ON1C (mixture of isomers) | inactive |
| CCOP(=O)(OCC)[C@H]1C[C@H](C(=O)Nc2cccc(C)c2)ON1C (racemic) | inactive |
| CCOP(=O)(OCC)[C@H]1C[C@H](C(=O)Nc2ccc(OC)c(OC)c2)ON1C (mixture of isomers) | inactive |
| CCOP(=O)(OCC)[C@H]1C[C@H](C(=O)Nc2ccc(C)cc2)ON1C (relative stereo) | inactive |
| CCOP(=O)(OCC)[C@H]1C[C@H](C(=O)Nc2ccc(F)cc2F)ON1C (mixture of isomers) | inactive |
